# Published values gathered from unrelated publications.
# Lines come from different studies, so protocols differ.
# Effect on: enzyme activity
# Action: inhibitor
# ABL1: Tyrosine-protein kinase ABL1 (ABL1, Homo sapiens, UniProt P00519)
# ABL1 Y253F: Tyrosine-protein kinase ABL1 (ABL1, Homo sapiens, UniProt P00519, Y253F)
# ABL1 T315I: Tyrosine-protein kinase ABL1 (ABL1, Homo sapiens, UniProt P00519, T315I)
SMILES,target,assay,setting,inhibition
CNc1cccc2cc(C(=O)Nc3ccc(C(=O)O)cc3)c(=O)[nH]c12,"Tyrosine-protein kinase ABL1 (ABL1, Homo sapiens, UniProt P00519, H396P)",,10 µM,1.9%
CSc1nc(C)c(-c2ccnc(Nc3ccc(N4CCOCC4)cc3)c2)[nH]1,ABL1,,10 µM,19.3%
COc1cc(-c2cc(-c3ccc(N4CCNCC4)cc3)cnc2N)cc(OC)c1OC,ABL1 Y253F,,0.1 µM,83%
CS(=O)(=O)Nc1cccc(-c2csc(NC(=O)CSc3nc4nccnc4c(=O)n3CCc3ccccc3)n2)c1,ABL1 T315I,,10 µM,-2%
C=CC(=O)Nc1cc(Nc2nccc(Nc3cc(Cl)c(F)cc3C(C)(C)O)n2)c(OC)cc1N1CC[C@@H](N(C)C)C1,ABL1 T315I,,1 µM,18%
CNCc1ccc(-c2cc(-c3nc(-c4ccc(S(=O)(=O)C(C)C)cc4)cnc3N)on2)cc1,ABL1,,2 µM,34%
COc1cc2ncnc(Nc3ccc(Oc4ccccc4)cc3C)c2cc1OC,ABL1 Y253F,,1 µM,12%
O=C(CSc1nc2nccnc2c(=O)n1CCc1ccccc1)Nc1nccs1,"Tyrosine-protein kinase ABL1 (ABL1, Homo sapiens, UniProt P00519, E255K)",,10 µM,-1%
CNC(=O)c1cc2c(Oc3ccc(NC(=O)C4(C(=O)Nc5ccc(F)cc5)CC4)cc3)ccnc2cc1OC,ABL1,radiometric,1 µM,70%
CC/C(=N\NC(=O)NCc1cccc(O)c1)c1ccc(O)c(C)c1O,ABL1,,0.1 µM,-0.9%
CN(C)C1CCN(CC#Cc2nn(C3CCCC3)c3nc(NCc4ccccc4)ncc23)C1 (stereo not shown),ABL1,FRET,1 µM,6%
CCCS(=O)(=O)Nc1ccc(F)c(C(=O)c2c[nH]c3ncc(-c4ccc(Cl)cc4)cc23)c1F,ABL1,,1 µM,< 20%
COc1cc2ncnc(Nc3ccc(Oc4ccccc4)c(C)c3C)c2cc1OC,ABL1,,1 µM,-4%
